# Bioassay records as filed in PubChem BioAssay.
# Most compounds without a hit are left out; they make up all but 1.9% or so of the library.
# APJ agonist: agonists of human apelin receptor APJ, primary screen, CHO-K1 cells, PathHunter beta-arrestin, luminescence; AID 2520, 2010; 0% DMSO wells, 100% apelin; 0.11% of 330,000 active; activation, % at 20 µM; P35414;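 active = activation more than six SD over the plate average, tested at 20 µM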;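 note: 0% = DMSO alone and 100% = apelin-13 at 10 nM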
# Target sequence (P35414 whole entry, looked up): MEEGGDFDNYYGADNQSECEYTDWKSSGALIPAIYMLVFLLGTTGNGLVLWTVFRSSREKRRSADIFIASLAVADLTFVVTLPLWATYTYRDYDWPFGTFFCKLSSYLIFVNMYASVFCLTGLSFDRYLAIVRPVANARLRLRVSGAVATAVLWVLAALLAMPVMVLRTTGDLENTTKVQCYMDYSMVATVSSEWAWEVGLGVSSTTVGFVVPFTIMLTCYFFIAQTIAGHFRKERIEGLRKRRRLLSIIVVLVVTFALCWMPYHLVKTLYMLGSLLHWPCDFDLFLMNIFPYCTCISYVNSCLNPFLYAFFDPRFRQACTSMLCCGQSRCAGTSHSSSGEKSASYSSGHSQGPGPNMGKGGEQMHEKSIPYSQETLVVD
#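 Incubation: overnight seeding, 90 min compound at 25 °C, 1 h detection; test system: PathHunter CHO-K1 APJ (AGTRL-1) beta-arrestin reporter cells; amount: 1000 cells/well; doses: one dose, 20 µM compound, 1% DMSO; measured by: beta-gal luminescence; measure: agonist-driven arrestin binding to APJ; benchmarks: negative DMSO alone, positive Apelin-13 at 10 nM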
# H9c2 TAG inh: inhibitors of triacylglycerol accumulation, primary screen, cell-based, uHTS, fluorescence, H9c2; H9c2 cells, Nile Red lipid (TAG) fluorescence; cells loaded with 200 µM oleic acid; inhibition, % at 12.5 µM; 0.66% of 230,000 active; AID 651582, 2012;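 active = pattern-corrected inhibition of lipid staining of at least 50% with the nuclear-stain viability signal not falling by more than 50%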;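 note: 0% = DMSO wells and 100% = triacsin C control wells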
# APJ antag: antagonists of human apelin receptor APJ, primary screen, CHO-K1 cells, beta-arrestin complementation, luminescence; P35414; 0.32% of 330,000 active; inhibition, % at 20 µM;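 active = inhibition above about 40% at 20 µM, limit read from the data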;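 note: cells challenged with 10 nM apelin-13 agonist together with compound; plate controls were apelin-13 plus DMSO wells for no effect and DMSO wells lacking apelin-13 for full effect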
# CCR6 antag: CCR6 receptor antagonists, primary screen, cell-based, CHO-K1, luminescence, beta-arrestin, uHTS. CHO-K1 CCR6 PathHunter beta-arrestin, CCL20-stimulated. AID 493098, 2011. C-C chemokine receptor type 6 (Homo sapiens), P51684. 0.49% of 340,000 active. inhibition, % at 20 µM;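 active = compounds whose inhibition of the agonist-driven luminescence signal at 20 µM reaches about 50%, limit read from the data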;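 note: cells stimulated with CCL20 at 14 nM final; plate controls were DMSO with CCL20 for no effect and DMSO without agonist for full effect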
# EBI2 block: EBI2 receptor antagonists, beta-arrestin recruitment, primary screen, cell-based, luminescence, 7a,25-OHC stimulation, uHTS | G-protein coupled receptor 183 (Homo sapiens), P32249 | 7a,25-OHC stimulated | inhibition, % at 5 µM | 0.81% of 360,000 active | AID 651636, 2012; in the data active = inhibition above about 38%;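 note: enzyme fragment complementation signal reports receptor beta-arrestin coupling in cells; 0% = agonist plus DMSO wells and 100% = wells without agonist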
# CXCR6 inh: CXCR6 receptor inhibitors, primary screen, cell-based, beta-arrestin, luminescence, CHO-K1 PathHunter, 1536-well | C-X-C chemokine receptor type 6 (Homo sapiens), O00574 | inhibition, % at 20 µM | 0.36% of 360,000 active; in the data active = inhibition above about 34%, passing the limit was not always enough;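 note: antagonist mode with CXCL16 agonist at 10 nM final; 0% = 10 nM CXCL16 with DMSO and 100% = unstimulated wells without agonist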
# EBI2 conf: EBI2 antagonist hit retest, beta-arrestin, confirmation, cell-based, single concentration, luminescence, 7a,25-OHC stimulation. inhibition, % at 5 µM. 29% of 2,400 active. AID 651997, 2013. 7a,25-OHC antagonism. shares compounds with EBI2 block;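 active = inhibition of at least 50%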
# EBI2 agonist: EBI2 agonist activity of antagonist hits, confirmation, counter-screen for EBI2 antagonist project, cell-based, single concentration, agonist mode, luminescence; activation, % at 5 µM; 2,400 tested, under 10 active; EBI2-expressing cells, 60 min; 0% vehicle, 100% 7α,25-dihydroxycholesterol control; shares compounds with EBI2 block;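 active = activation of at least 50%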
# bGal counter: E. coli beta-galactosidase enzyme inhibition, confirmation, counter-screen for EBI2 antagonist project, biochemical, luminescence, single concentration; 1% of 2,400 active; inhibition, % at 5 µM; shares compounds with EBI2 block; purified beta-galactosidase, luminescent Galacton Star, 15 min; AID 652176, 2013;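 active = replicate-average signal at least 3 plate SD below neutral wells, shown as high inhibition, flagging enzyme-inhibiting false positives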;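 note: 0% = DMSO wells with enzyme and 100% = wells lacking enzyme; higher means stronger loss of beta-gal luminescence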
# Numbers without * were called inactive; / = not tested or not shown.
SMILES,APJ agonist,H9c2 TAG inh,APJ antag,CCR6 antag,EBI2 block,CXCR6 inh,EBI2 conf,EBI2 agonist,bGal counter
CCOc1ccc(OCC(=O)N2CCC3(CC2)CC(=O)c2ccccc2O3)cc1,-1,-5,-47,13,84*,-1,52*,0,-17
COc1ccc(C(=O)C2CCN(C(=O)c3ccc(C)cc3)CC2)cc1,-2,-1,1,-9,53*,3,47,-1,-19
CCn1c(=O)[nH]c2cc(C(=O)Nc3cc(C)cc(C)c3)ccc2c1=O,2,1,4,14,-2,8,/,/,/
O=C(Nc1ccc(Nc2ccccc2)cc1)c1ccc(Cl)c([N+](=O)[O-])c1,0,/,4,22,5,9,/,/,/
O=C(CSC(=S)N1CCCC1)Nc1ncc(Cl)cc1Cl,0,-6,3,10,-17,0,/,/,/
CC(=O)NC(=S)Nc1sc2c(c1C(N)=O)CCC(C)C2 (centres undefined),-7,-12,28,39,37*,39*,21,0,9
O=C(COC(=O)CNC(=O)c1ccccc1Cl)NC1CC1,-2,-14,-4,-9,1,-6,/,/,/
CCOC(=O)C1=C(C)N(C)C(=O)NC1c1c(C)nn(-c2ccc(C)cc2)c1Cl (centres undefined),-3,/,2,10,-7,3,/,/,/
CC1CC(C)CN(c2ncc3c(n2)CC(c2ccc(Cl)cc2)CC3=O)C1 (centres undefined),-1,/,22,23,57*,15,12,-1,-17
CCOC(=O)C1=CCN(S(=O)(=O)c2ccccc2Cl)C1c1cccc(Br)c1 (centres undefined),/,/,/,/,56*,3,20,0,5
COc1cc(/C=c2\sc3n(c2=O)C(c2ccccc2)C(c2ccccc2)=NN=3)ccc1O (centres undefined),-5,/,21,41,49*,35,43,-1,10
O=C(Nc1ccccc1)c1cc(C2COCCN2C(=O)CCCc2ccccc2)on1 (centres undefined),/,6,/,/,-8,-5,/,/,/
COc1ccc(-c2n[nH]c(C)c2-c2ccc(Cl)cc2)c(O)c1,-1,7,-16,-15,24,16,/,/,/
O=C(Nc1ccc(Cl)cc1Cl)c1ccc2ncsc2c1,-7,/,0,6,8,-18,/,/,/
CCOC(=O)C1CCN(C(=O)c2cc3cc(C)ccc3[nH]2)CC1,-2,/,12,10,85*,-2,67*,-1,-6
COc1ccccc1Cc1c(-c2ccc(C#N)cc2)nc2c3ccccc3ccn12,/,/,/,/,43*,2,19,-1,7
CNc1ccccc(-c2ccc3ccccc3n2)c1=O,1,/,-18,-9,-5,-2,/,/,/
C=Cc1ccc(C2=CC(=O)C[C@H](c3ccc(OC)cc3)C2)cc1,-3,3,-26,14,77*,-5,54*,0,12
Cc1ccc(NS(=O)(=O)c2ccc(NC(=O)CN(c3cc([N+](=O)[O-])ccc3C)S(C)(=O)=O)cc2)c(C)c1,2,/,-11,18,75*,5,22,-2,-2
CN1CCN(C(=O)c2ccc3ccccc3c2)CC1,-4,/,-14,11,41,-5,/,/,/
CN1CCN(C(=O)CSc2ccc(Cl)cc2)CC1,1,17,-42,-11,47*,8,20,-1,-19
CCCC1NC(=O)c2cccnc2-n2c1nc1cc(F)c(F)cc1c2=O (centres undefined),/,-11,/,/,1,2,/,/,/
CCC1CCCCN1C(=O)CCS(=O)(=O)c1ccccc1 (centres undefined),-3,10,-9,-3,-5,5,/,/,/
CCOc1ccc(C2=CC(=O)C[C@H](c3ccc(OC)cc3)C2)cc1,-1,-6,-5,3,77*,-4,48,-1,-7
S=c1[nH]nc(C2CCCCC2)n1/N=C/c1c(Cl)cccc1Cl,-2,/,9,12,2,10,/,/,/
SMILES,APJ agonist,H9c2 TAG inh,APJ antag,CCR6 antag,EBI2 block,CXCR6 inh,EBI2 conf,EBI2 agonist,bGal counter
O=C(c1ccc(-n2cccc2)cc1)N1CCN(Cc2ccccc2)CC1,-1,/,6,6,84*,-2,73*,-1,-13
CCN1C(=O)[C@H]2[C@H]3CN=C(SCc4ccc(C)cc4)N3[C@@](Cc3ccccc3)(C(=O)OC)[C@H]2C1=O,/,2,/,29,0,0,/,/,/
COc1ccc(OCC(O)CNC(=O)c2ccc(Br)cc2)cc1 (centres undefined),-2,/,-13,21,53*,3,36,1,9
C[C@@H]1CN([C@@H](C)CO)C(=O)CCCn2cc(nn2)CO[C@H]1CN(C)S(=O)(=O)c1ccccc1F,/,-4,/,/,-6,5,/,/,/
O=C(/C=C/c1ccc(F)cc1)N1CCN(c2ccccn2)CC1,-4,16,4,12,91*,-9,81*,1,1
C=CCNc1nc(NCCOc2ccccc2Cl)c2sc(-c3ccccc3)cc2n1,/,11,/,/,42*,12,31,-2,-7
CCCN1CCN(C(=O)c2ccc3[nH]c(C)c(C)c3c2)CC1,/,2,/,/,73*,0,46,-1,-11
CN(C)S(=O)(=O)c1ccc(C(=O)NCCSc2ccc(Br)cc2)cc1,-2,/,12,22,65*,6,47,1,2
C[C@H](O)[C@@H]1C(=O)N2CCc3ccc(N4CCN(C)CC4)cc3[C@@H]2C[C@@H]1N(C)C(=O)c1ccc(C#N)cc1,/,7,/,-2,-13,1,/,/,/
CCc1nc2ccc(C(=O)NCc3ccc4c(c3)OCO4)cn2c1N(CC)CCN(C)C,/,11,/,/,-3,1,/,/,/
